The results in this text go back to ChEMBL document CHEMBL1123215, “Arginine-vasopressin analogues with high antidiuretic/vasopressor selectivity. Synthesis, biological activity, and receptor binding affinity of arginine-vasopressin analogues with substitutions in positions 1, 2, 4, 7, and 8” (J Med Chem, 1986).

Assay [1] deals with Rattus norvegicus. The experiment in a line: Compound was tested for the antidiuretic activity against hydrated anaesthetized rats, after intravenous injection. Type of assay: functional, Urine. An outline of the steps:
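Hydrated, anaesthetized rats given intravenous injection; effect measured as change in urine conductivity, with arginine-vasopressin as standard.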

Assay [2] relates to Rattus norvegicus. The experiment in a line: Compound was tested for the vasopressor activity against phenoxybenzamine treated rats, after intravenous injection. Type of assay: functional. An outline of the steps:
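Pressor response measured in rats pretreated with phenoxybenzamine.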

The nature of assay [3]: Ratio of antidiuretic potency vs vasopressor potency. Type of assay: functional, Urine. An outline of the steps: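 Antidiuretic potency from urine conductivity change in hydrated anaesthetized rats after i.v. injection, vasopressor potency in phenoxybenzamine-treated rats, arginine-vasopressin as standard; ratio of the two potencies.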
Another assay addresses Vasopressin V2 receptor (Bos taurus, UniProt P48044). The assay is described as follows: Binding affinity against plasma membrane from bovine kidney inner medulla. Type of assay: tissue-based. The method in brief:
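Competition binding with [3H]AVP to plasma membranes, 30 min incubation; for rat liver membranes the standard medium included bacitracin (1 mg/mL). Apparent KD and slope factor b from weighted nonlinear least-squares fit of displacement curves to logistic curves; [3H]AVP parameters from direct binding. Mean ±SE of two experiments.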

The next assay addresses Vasopressin V1 receptor (Rattus norvegicus, UniProt P48974+P30560). The assay is described as follows: Binding affinity against plasma membrane from rat liver. An outline of the steps: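 Rat liver plasma membranes, competition against [3H]AVP, 30 min incubation, bacitracin (1 mg/mL) in standard medium. Apparent KD and slope factor b from weighted nonlinear least-squares logistic fit of displacement curves; mean ±SE of two experiments.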

Molecules are shown by their SMILES. Positions of bridges follow the written chain, without caps; N, C: chain ends. Non-standard residues stand in square brackets, D forms with d. Residues, ends and D or L forms follow the SMILES beside them. NMeA = CN[C@@H](C)C(=O)O; Mpa = O=C(O)CCS; Sar = CNCC(=O)O

Vasopressin V2 receptor, sequence (P48044 whole entry): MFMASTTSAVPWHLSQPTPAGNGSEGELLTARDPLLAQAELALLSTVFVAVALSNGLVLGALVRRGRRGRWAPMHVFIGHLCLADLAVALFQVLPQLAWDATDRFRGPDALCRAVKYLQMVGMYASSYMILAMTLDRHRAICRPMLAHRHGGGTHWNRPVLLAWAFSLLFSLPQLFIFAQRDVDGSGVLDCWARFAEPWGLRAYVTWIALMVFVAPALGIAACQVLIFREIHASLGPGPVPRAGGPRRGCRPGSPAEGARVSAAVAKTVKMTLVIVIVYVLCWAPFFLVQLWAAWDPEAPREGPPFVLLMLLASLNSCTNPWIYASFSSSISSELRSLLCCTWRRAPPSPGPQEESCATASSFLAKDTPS

For the compound `C[C@@H](C(=O)N[C@@H](CCCN=C(N)N)C(=O)NCC(N)=O)N(C)C(=O)[C@@H]1CSSC[C@H](N)C(=O)N[C@@H](Cc2ccc(O)cc2)C(=O)N[C@@H](Cc2ccccc2)C(=O)N[C@@H](CCC(N)=O)C(=O)N[C@@H](CC(N)=O)C(=O)N1`, the Potency in the assay on Rattus norvegicus [1] was found to be 343 IU mg-1; in the assay on Rattus norvegicus [2] it was 10.6 IU mg-1. The Ratio in assay [3] was 32.

A word on the Kd: it is the concentration at which binding is half-saturated. A low value points to tighter binding. As for `CC(C)[C@H]1NC(=O)[C@H](Cc2ccccc2)NC(=O)[C@@H](Cc2ccc(O)cc2)NC(=O)CCSSC[C@@H](C(=O)N(C)[C@@H](C)C(=O)N[C@@H](CCCN=C(N)N)C(=O)NCC(N)=O)NC(=O)[C@H](CC(N)=O)NC1=O`, the Potency with Rattus norvegicus [1] was determined as 103 IU mg-1; with Rattus norvegicus [2] it was 0.69 IU mg-1. Moreover, the Kd on Vasopressin V2 receptor came to 9.4 nM; on Vasopressin V1 receptor it was 53 nM. In addition, in assay [3], the Ratio was determined as 150.

For `CN(CC(=O)N[C@H](CCCN=C(N)N)C(=O)NCC(N)=O)C(=O)[C@@H]1CSSC[C@H](N)C(=O)N[C@@H](Cc2ccc(O)cc2)C(=O)N[C@@H](Cc2ccccc2)C(=O)N[C@@H](CCC(N)=O)C(=O)N[C@@H](CC(N)=O)C(=O)N1` [listing 1 of 2 here], the Kd on Vasopressin V2 receptor came out at 10 nM; at Vasopressin V1 receptor, 420 nM.

Consider `CN(CC(=O)N[C@H](CCCN=C(N)N)C(=O)NCC(N)=O)C(=O)[C@@H]1CSSC[C@H](N)C(=O)N[C@@H](Cc2ccc(O)cc2)C(=O)N[C@@H](Cc2ccccc2)C(=O)N[C@@H](CCC(N)=O)C(=O)N[C@@H](CC(N)=O)C(=O)N1` [listing 2 of 2 here], for which the values for the Potency in the assay with Rattus norvegicus [1] and in the assay with Rattus norvegicus [2] were 56 IU mg-1 and 0.04 IU mg-1, respectively. In addition, in assay [3], the Ratio turned out to be 1400.

Consider `C[C@@H](C(=O)N[C@H](CCCN=C(N)N)C(=O)NCC(N)=O)N(C)C(=O)[C@@H]1CSSC[C@H](N)C(=O)N[C@@H](Cc2ccc(O)cc2)C(=O)N[C@@H](Cc2ccccc2)C(=O)N[C@@H](CCC(N)=O)C(=O)N[C@@H](CC(N)=O)C(=O)N1` [listing 1 of 2 here], for which the Kd was determined as 21 nM at Vasopressin V2 receptor and 280 nM at Vasopressin V1 receptor.

Regarding `C[C@@H](C(=O)N[C@H](CCCN=C(N)N)C(=O)NCC(N)=O)N(C)C(=O)[C@@H]1CSSC[C@H](N)C(=O)N[C@@H](Cc2ccc(O)cc2)C(=O)N[C@@H](Cc2ccccc2)C(=O)N[C@@H](CCC(N)=O)C(=O)N[C@@H](CC(N)=O)C(=O)N1` [listing 2 of 2 here], the Potency stood at 69 IU mg-1 in the assay with Rattus norvegicus [1] and 0.11 IU mg-1 with Rattus norvegicus [2]. Further, the Ratio in assay [3] is given as 630.

Regarding `CN(CC(=O)N[C@@H](CCCN=C(N)N)C(=O)NCC(N)=O)C(=O)[C@@H]1CSSC[C@H](N)C(=O)N[C@@H](Cc2ccc(O)cc2)C(=O)N[C@@H](Cc2ccccc2)C(=O)N[C@@H](CCC(N)=O)C(=O)N[C@@H](CC(N)=O)C(=O)N1`, the Potency with Rattus norvegicus [1] turned out to be 188 IU mg-1; in the assay on Rattus norvegicus [2] it was 3.6 IU mg-1. The Ratio in assay [3] is reported as 52.

In the case of `C[C@@H](C(=O)N[C@H](CCCN=C(N)N)C(=O)NCC(N)=O)N(C)C(=O)[C@@H]1CSSCCC(=O)N[C@@H](Cc2ccc(O)cc2)C(=O)N[C@@H](Cc2ccccc2)C(=O)N[C@@H](CCC(N)=O)C(=O)N[C@@H](CC(N)=O)C(=O)N1` [listing 1 of 2 here], the Kd at Vasopressin V2 receptor is 51 nM; on Vasopressin V1 receptor, 290 nM.

On to `C[C@@H](C(=O)N[C@H](CCCN=C(N)N)C(=O)NCC(N)=O)N(C)C(=O)[C@@H]1CSSCCC(=O)N[C@@H](Cc2ccc(O)cc2)C(=O)N[C@@H](Cc2ccccc2)C(=O)N[C@@H](CCC(N)=O)C(=O)N[C@@H](CC(N)=O)C(=O)N1` [listing 2 of 2 here], for which the Potency in the assay on Rattus norvegicus [1] is recorded as 368.5 IU mg-1; in the assay on Rattus norvegicus [2], 0.07 IU mg-1. Further, in assay [3], the Ratio stood at 5260.

Regarding `CN(CC(=O)N[C@H](CCCN=C(N)N)C(=O)NCC(N)=O)C(=O)[C@@H]1CSSCCC(=O)N[C@@H](Cc2ccc(O)cc2)C(=O)N[C@@H](Cc2ccccc2)C(=O)N[C@@H](CCC(N)=O)C(=O)N[C@@H](CC(N)=O)C(=O)N1` [listing 1 of 2 here], the dissociation constant (Kd) at Vasopressin V2 receptor came to 8.7 nM; at Vasopressin V1 receptor, 160 nM.

As for `CN(CC(=O)N[C@H](CCCN=C(N)N)C(=O)NCC(N)=O)C(=O)[C@@H]1CSSCCC(=O)N[C@@H](Cc2ccc(O)cc2)C(=O)N[C@@H](Cc2ccccc2)C(=O)N[C@@H](CCC(N)=O)C(=O)N[C@@H](CC(N)=O)C(=O)N1` [listing 2 of 2 here], the Potency worked out at 214.5 IU mg-1 with Rattus norvegicus [1] and 0.01 IU mg-1 in the assay with Rattus norvegicus [2]. For the same compound, the Ratio in assay [3] is 2145.

Consider `C[C@@H](C(=O)N[C@@H](CCCN=C(N)N)C(=O)NCC(N)=O)N(C)C(=O)[C@@H]1CSSC[C@H](N)C(=O)N[C@@H](Cc2ccccc2)C(=O)N[C@@H](Cc2ccccc2)C(=O)N[C@@H](CCC(N)=O)C(=O)N[C@@H](CC(N)=O)C(=O)N1` (H-CFFQNC[NMeA]RG-NH2; disulfide 1-6) [listing 1 of 2 here], for which the dissociation constant Kd at Vasopressin V2 receptor and at Vasopressin V1 receptor was 110 nM each time.

`C[C@@H](C(=O)N[C@@H](CCCN=C(N)N)C(=O)NCC(N)=O)N(C)C(=O)[C@@H]1CSSC[C@H](N)C(=O)N[C@@H](Cc2ccccc2)C(=O)N[C@@H](Cc2ccccc2)C(=O)N[C@@H](CCC(N)=O)C(=O)N[C@@H](CC(N)=O)C(=O)N1` (H-CFFQNC[NMeA]RG-NH2; disulfide 1-6) [listing 2 of 2 here]: the Potency in the assay on Rattus norvegicus [1] is recorded as 14.5 IU mg-1; with Rattus norvegicus [2] it was 0.57 IU mg-1. For the same compound, in assay [3], the Ratio was determined as 25.

Turning to `CN(CC(=O)N[C@@H](CCCNC(=N)N)C(=O)NCC(N)=O)C(=O)[C@@H]1CSSC[C@H](N)C(=O)N[C@@H](Cc2ccccc2)C(=O)N[C@@H](Cc2ccccc2)C(=O)N[C@@H](CCC(N)=O)C(=O)N[C@@H](CC(N)=O)C(=O)N1` (H-CFFQNC[Sar]RG-NH2; disulfide 1-6), the Kd at Vasopressin V2 receptor amounted to 44 nM; at Vasopressin V1 receptor, 170 nM.

In the case of `CN(CC(=O)N[C@@H](CCCN=C(N)N)C(=O)NCC(N)=O)C(=O)[C@@H]1CSSC[C@H](N)C(=O)N[C@@H](Cc2ccccc2)C(=O)N[C@@H](Cc2ccccc2)C(=O)N[C@@H](CCC(N)=O)C(=O)N[C@@H](CC(N)=O)C(=O)N1` (H-CFFQNC[Sar]RG-NH2; disulfide 1-6), the figures for the Potency in the assay on Rattus norvegicus [1] and in the assay with Rattus norvegicus [2] were 39.6 IU mg-1 and 0.17 IU mg-1, respectively. For the same compound, the Ratio in assay [3] turned out to be 230.

Consider `CC(C)[C@@H]1NC(=O)[C@H](Cc2ccccc2)NC(=O)[C@H](Cc2ccc(O)cc2)NC(=O)[C@@H](N)CSSC[C@@H](C(=O)N(C)[C@@H](C)C(=O)N[C@@H](CCCNC(=N)N)C(=O)NCC(N)=O)NC(=O)[C@H](CC(N)=O)NC1=O` (H-CYFVNC[NMeA]RG-NH2; disulfide 1-6), for which the Kd on Vasopressin V2 receptor came out at 33 nM; at Vasopressin V1 receptor it was 310 nM.

Consider `CC(C)[C@@H]1NC(=O)[C@H](Cc2ccccc2)NC(=O)[C@H](Cc2ccc(O)cc2)NC(=O)[C@@H](N)CSSC[C@@H](C(=O)N(C)CC(=O)N[C@@H](CCCNC(=N)N)C(=O)NCC(N)=O)NC(=O)[C@H](CC(N)=O)NC1=O` (H-CYFVNC[Sar]RG-NH2; disulfide 1-6), for which the figures for the dissociation constant Kd on Vasopressin V2 receptor and on Vasopressin V1 receptor were 9.4 nM and 110 nM, respectively.

As to `CC(C)[C@@H]1NC(=O)[C@H](Cc2ccccc2)NC(=O)[C@H](Cc2ccc(O)cc2)NC(=O)[C@@H](N)CSSC[C@@H](C(=O)N(C)CC(=O)N[C@@H](CCCN=C(N)N)C(=O)NCC(N)=O)NC(=O)[C@H](CC(N)=O)NC1=O` (H-CYFVNC[Sar]RG-NH2; disulfide 1-6), the Potency with Rattus norvegicus [1] was 270 IU mg-1; in the assay with Rattus norvegicus [2] it was 34.7 IU mg-1. For the same compound, the Ratio in assay [3] stood at 8.

`CC(C)[C@@H]1NC(=O)[C@H](Cc2ccccc2)NC(=O)[C@H](Cc2ccc(O)cc2)NC(=O)CCSSC[C@@H](C(=O)N(C)CC(=O)N[C@@H](CCCN=C(N)N)C(=O)NCC(N)=O)NC(=O)[C@H](CC(N)=O)NC1=O` ([Mpa]YFVNC[Sar]RG-NH2; disulfide 1-6) [listing 1 of 2 here]: the dissociation constant Kd on Vasopressin V2 receptor turned out to be 1.4 nM; on Vasopressin V1 receptor, 27 nM.

For `CC(C)[C@@H]1NC(=O)[C@H](Cc2ccccc2)NC(=O)[C@H](Cc2ccc(O)cc2)NC(=O)CCSSC[C@@H](C(=O)N(C)CC(=O)N[C@@H](CCCN=C(N)N)C(=O)NCC(N)=O)NC(=O)[C@H](CC(N)=O)NC1=O` ([Mpa]YFVNC[Sar]RG-NH2; disulfide 1-6) [listing 2 of 2 here], the Potency in the assay on Rattus norvegicus [1] is listed as 552 IU mg-1; in the assay on Rattus norvegicus [2], 0.4 IU mg-1. Also, the Ratio in assay [3] was found to be 1380.

In the case of `N=C(N)NCCC[C@H](NC(=O)[C@@H]1CCCN1C(=O)[C@@H]1CSSC[C@H](N)C(=O)N[C@@H](Cc2ccc(O)cc2)C(=O)N[C@@H](Cc2ccccc2)C(=O)N[C@@H](CCC(N)=O)C(=O)N[C@@H](CC(N)=O)C(=O)N1)C(=O)NCC(N)=O` [VASOPRESSIN], the Potency with Rattus norvegicus [1] was found to be 323 IU mg-1.
